Measured values collected from several papers.
Protocols differ between the studies behind these lines.
AR: Androgen receptor (AR, Homo sapiens, UniProt P10275)
PDE2A: cGMP-dependent 3',5'-cyclic phosphodiesterase (PDE2A, Homo sapiens, UniProt O00408)
MMP8: Neutrophil collagenase (MMP8, Homo sapiens, UniProt P22894)
CA2: Carbonic anhydrase 2 (CA2, Homo sapiens, UniProt P00918)

`Clc1ccc2c(C3CCN(CCc4c[nH]c5ccccc45)CC3)c[nH]c2c1` gave an inhibition of 25% (AR; ligand displacement; radioligand; 10 µM).
`Cc1ncc(C)n2nc(/C=C/c3nc(N4CCCC4)cc(N4CCOCC4)n3)nc12` gave an inhibition of 38% (PDE2A; enzyme activity; inhibitor; 10 µM).
For `N=C(N)c1ccc2cc(OC(=O)c3ccc(N=C(N)N)cc3)ccc2c1`, the inhibition was 0% (MMP8; enzyme activity; inhibitor; 10 µM).
For `CCN(CC)CCCC[C@H](NC(=O)[C@H](CC(C)C)NC(=O)[C@H](C)NC(=O)[C@H](Cc1ccccc1)NC(=O)c1ccc(C(C)(C)C)cc1)C(=O)N[C@@H](CO)C(=O)OC`, the inhibition was 29% (Delta-type opioid receptor (OPRD1, Homo sapiens, UniProt P41143); ligand displacement; radioligand; 10 µM).
`Cn1cc(-c2cc(F)cc(N3CCn4c(cc5c4CCCC5)C3=O)c2CO)cc(Nc2ccc(N3CCN(C4COC4)CC3)cn2)c1=O` gave an inhibition of -12% (Serine/threonine-protein kinase WNK2 (WNK2, Homo sapiens, UniProt Q9Y3S1); enzyme activity; inhibitor; 0.1 µM).
For `C[C@H](C(=O)N[C@H]1COc2ccccc2[C@@H]1S(C)(=O)=O)c1ccc(F)cc1`, the inhibition was 8% (CA2; enzyme activity; inhibitor; 10 µM).
The inhibition of `COc1ccc(S(=O)(=O)N(CC(=O)NO)CC(C)C)cc1` is reported as 5% (MMP8; enzyme activity; inhibitor; 10 nM).
For `COc1cc(Nc2ncc(F)c(Nc3ccc4c(n3)NC(=O)C(C)(C)O4)n2)cc(OC)c1OC`, the inhibition was 96% (Receptor-interacting serine/threonine-protein kinase 4 (RIPK4, Homo sapiens, UniProt P57078); binding; 10 µM).
For `C#Cc1n[nH]c2c(-c3cn(C(C)c4ccccn4)c(=O)[nH]c3=O)cc(F)cc12` (stereo not drawn), the inhibition was -10.4% (Misshapen-like kinase 1 (MINK1, Homo sapiens, UniProt Q8N4C8); enzyme activity; inhibitor; 1 µM).
`CC(C)=CCCC1(C)C=Cc2c(O)c3c(c(CC=C(C)C)c2O1)OC12C(=CC4CC1C(C)(C)OC2(C/C=C(/C)C(=O)O)C4O)C3=O` (stereo not drawn) has an inhibition of 7% (N-lysine methyltransferase KMT5A (KMT5A, Homo sapiens, UniProt Q9NQR1); cell-free assay; 10 µM).
The inhibition of `COCc1c(-c2cc3cc(C)cc(OC)c3s2)c2c(N)ncnn2c1CN1CCNC(=O)C1` is reported as 44% (CA2; enzyme activity; inhibitor; 10 µM).
`O=C(Nc1cccnn1)N1CCN([C@@H]2CCOc3cc(C(F)(F)F)ccc32)CC1` gave an inhibition of 3% (PDE2A; enzyme activity; inhibitor; 20 µM).
With `CCOC(=O)c1ccc(OC(=O)CCCCCNC(=N)N)cc1` the inhibition was 7% (MMP8; enzyme activity; inhibitor; 10 µM).
The inhibition of `Cn1cc(-c2cccc(N3CCc4c(sc5c4CC(C)(C)C5)C3=O)c2CO)cc(Nc2ccncn2)c1=O` is reported as 16% (G protein-coupled receptor kinase 3 (GRK3, Homo sapiens, UniProt P35626); enzyme activity; inhibitor; 1 µM).
The inhibition of `COc1ccc(S(=O)(=O)N2CCCCC2)cc1C` is reported as less than 30% (AR; ligand displacement; radioligand; 10 µM).
